KCNQ1 inh: blocks the human KCNQ1 potassium channel; B-score at 10 µM; P51787; 310,000 compounds, 1.3% hits; AID 2642; CHO-K1 KCNQ1, FluxOR thallium flux fluorescence; stronger effect = higher value;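 active = compounds whose thallium flux B-score, printed positive for inhibition, exceeds three library SD while starting fluorescence stays within three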;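 also: channel opened by potassium depolarization with thallium stimulus after 20 min compound exposure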
KCNK9 inh: human KCNK9 channel inhibition; Q9NPC2; HEK293 KCNK9, FluxOR thallium flux fluorescence; stronger effect = lower value; B-score at 10 µM; 310,000 compounds, 1.2% hits; AID 488922;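 active = ratio B-score over 3 SD below the library mean, with starting fluorescence within 5 SD of its mean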;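 also: negative B-score means less thallium flux so channel inhibition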
hERG protect: shields human hERG channel from block by proarrhythmic agents; Q12809; CHO-hERG, FluxOR thallium flux, dofetilide IC70 present; activation (rescue from dofetilide block), less the hit threshold, % at 10 µM; 310,000 compounds, 0.51% hits; AID 1511;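 active = activation above the mean of controls blocked by dofetilide plus 5 SD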;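 also: thallium influx through hERG after potassium depolarization seen as dye fluorescence rise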
KCNQ1 act: potentiators or activators of human KCNQ1 potassium channel; CHO-K1 KCNQ1, thallium flux FluxOR fluorescence; stronger effect = higher value; B-score at 10 µM; 310,000 compounds, 0.35% hits;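 active = fluorescence ratio B-score, a plate-corrected score, at least three library SD, with initial intensity B-score within 5 SD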
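assay system = CHO-K1 cells stably expressing KCNQ1 | medium = assay buffer, equal DMSO in all wells | timing = 37 °C overnight plating, 90-min dark dye load, 20-min compound pretreatment | measured by = kinetic FluxOR thallium fluorescence, 10-s 1-Hz baseline, 110-s post-stimulus read | measure = fluorescence change relative to baseline, converted to B score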
KCNK3 inh: human KCNK3 channel inhibition, primary screen; CHO-KCNK3 thallium flux, FluxOR fluorescence; stronger effect = lower value; B-score at 10 µM; AID 602410; 340,000 compounds, 0.84% hits;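 active = B-score under library mean minus 4 SD, starting fluorescence ratio at most library mean plus 5 SD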;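 also: more negative B-score means stronger inhibition of thallium flux through KCNK3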
KCNK9 inh conf: confirmation of human KCNK9 potassium channel inhibitors | shares compounds with KCNK9 inh | 4,900 compounds, 43% hits | AID 492992 | HEK293 KCNK9 cells, FluxOR thallium flux fluorescence | inhibition, % at 10 µM;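 active = thallium signal inhibited by more than 5 SD of the compound-free buffer control wells, on both duplicate plates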;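 also: 0% = assay buffer control wells without compound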
Kir2-1 spec: tests whether KCNK9 modulators also affect mouse Kir2.1; shares compounds with KCNK9 inh; Kir2.1 cells, FluxOR thallium flux fluorescence; inhibition, % at 10 µM; 4,900 compounds, 4% hits; AID 492993;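 active = thallium signal drop more than 5 SD beyond the mean of the no-compound control wells, seen in both duplicate plates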;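 also: signal is fluorescence rise after thallium addition divided by baseline fluorescence; plate controls were assay buffer only for no effect and full block by chlorpromazine control for full effect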
Target sequence (P35561 whole entry, looked up): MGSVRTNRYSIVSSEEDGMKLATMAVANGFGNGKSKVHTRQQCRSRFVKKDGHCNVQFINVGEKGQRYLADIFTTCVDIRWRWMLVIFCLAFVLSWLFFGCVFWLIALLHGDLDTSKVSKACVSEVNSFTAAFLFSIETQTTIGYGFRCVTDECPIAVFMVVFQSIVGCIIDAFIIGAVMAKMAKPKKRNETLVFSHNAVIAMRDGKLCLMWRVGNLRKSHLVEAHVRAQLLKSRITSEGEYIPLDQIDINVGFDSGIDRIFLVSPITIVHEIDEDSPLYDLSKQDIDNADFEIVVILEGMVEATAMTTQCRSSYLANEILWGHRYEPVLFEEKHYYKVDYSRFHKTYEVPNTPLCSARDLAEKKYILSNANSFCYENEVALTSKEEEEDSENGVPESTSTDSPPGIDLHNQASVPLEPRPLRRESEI
HEK293 Tl ctr: second counter-screen for KCNK9 modulators: effect in non-induced cells; inhibition, % at 10 µM; 4,900 compounds, 40% hits; non-induced KCNK9-HEK293, FluxOR thallium flux; shares compounds with KCNK9 inh;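 active = thallium signal drop beyond 5 SD of the untreated control mean, on both duplicate plates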;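 also: plate controls were buffer only IC0 wells for no effect and SID17386958 at its maximal inhibitory level for full effect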
An asterisk follows results filed as active; i = inactive; . = no result given. Hits are enriched below; roughly 3.1% of the tested compounds scored in any of these assays.

SMILES | KCNQ1 inh | KCNK9 inh | hERG protect | KCNQ1 act | KCNK3 inh | KCNK9 inh conf | Kir2-1 spec | HEK293 Tl ctr
COc1ccc(-c2cc(C(F)(F)F)n3ncc(C(=O)N(C)Cc4ccccc4)c3n2)cc1 | i | i | -15 | i | i | i | i | i
CC(C)C(=O)NC(c1ccc(Cl)cc1Cl)c1ccc2cccnc2c1O (stereo not drawn) | i | i | -8 | i | i | i | i | 28%*
O=C1NC2(c3ccccc3)NC(=O)NC2(c2ccccc2)N1 (stereo not drawn) | . | . | . | . | i | . | . | .
CCC(C)(C)c1ccc(OCCCC[n+]2cccc(C)c2C)c(C(C)(C)CC)c1 | i | -12* | -29 | i | i | 56%* | 46%* | i
CN(Cc1ccccc1)C(=O)CSc1nc2ccccc2c(=O)n1Cc1ccco1 | i | i | -19 | i | i | i | i | i
COc1cccc(CN(C)C(=O)c2cc(COc3c(F)cccc3F)on2)c1 | i | i | -10 | i | i | i | i | i
Cc1ccc2c(c1)N(C(=O)CCC(=O)Nc1ccccc1Cl)CC(C)O2 (stereo not drawn) | i | i | -11 | i | i | i | i | i
O=C(c1ccc(Cl)cc1)C1CCCN(Cc2cccn2-c2ccccn2)C1 (stereo not drawn) | i | i | -20 | i | i | i | i | i
CN(C(=O)COC(=O)c1ccc(Cl)c(S(=O)(=O)N2CCCCC2)c1)C1(C#N)CCCCC1 | . | . | . | . | i | . | . | .
COc1ccc(-c2noc(CN(C)C(=O)c3ccc4c(c3)OCO4)n2)cc1OC | i | i | -4 | i | i | . | . | .
COc1ccccc1CN1C(=O)CN(C2CCCCCC2)C(=O)C1c1ccc(F)cc1 (stereo not drawn) | i | i | -12 | i | i | . | . | .
CCCn1c(=O)c2c(C(=O)OCC)cc(-c3ccco3)nc2n(CCC)c1=O | i | i | -15 | i | i | . | . | .
COc1cccc(C(=O)Nc2c(F)c(F)c(F)c(F)c2F)c1 | i | i | -11 | i | i | . | . | .
CC(Cc1ccccc1)N/C=C1\CC(=O)NC1=O (stereo not drawn) | i | i | -6 | i | i | . | . | .
CCc1ccccc1NC(=O)CSc1nc(C)c(C)o1 | i | i | -6 | i | i | . | . | .
S=C(Nc1ccc(Cl)cc1)NC1CC2CCCC(C1)N2C1CC1 (stereo not drawn) | i | i | -9 | i | i | . | . | .
CCOC(=O)c1c(NC(=O)CSc2nnc(-c3ccc(Cl)cc3)o2)sc2c1CCC2 | i | i | -11 | i | i | i | i | i
COC(=O)c1ccc(C(=O)OC)c(NC(=O)CCS(=O)(=O)Cc2ccccc2)c1 | i | i | 0 | i | i | . | . | .
COc1ccc(-c2nn(-c3ccccc3)cc2C(=O)NC(=S)Nc2cc(Cl)ccc2Cl)cc1 | i | i | -11 | i | i | . | . | .
CN1C/C(=C/c2ccccc2[N+](=O)[O-])C(=O)/C(=C\c2ccccc2[N+](=O)[O-])C1 | . | . | . | . | i | . | . | .
O=C(CN1CCN(c2cccc(Cl)c2)CC1)NC1CCCc2ccccc21 (stereo not drawn) | i | i | -14 | i | i | i | i | i
CCOC(=O)C1(CCOc2ccccc2)CCN(Cc2ccncc2)CC1 | i | i | -9 | i | i | . | . | .
COc1ccc(-c2nnc(SCc3cc(C)cc(C)c3)o2)cc1 | i | i | -10 | i | i | i | i | i
CCOc1ccccc1C(=O)N[C@H](C(=O)OCc1cc([N+](=O)[O-])cc2c1OCOC2)C(C)C | i | -10* | -13 | i | i | 48%* | i | 25%*
